Source: PubChem BioAssay (The Scripps Research Institute Molecular Screening Center)
CHO parental Ca – signal in parental CHO cells, OX1R antagonist counter-screen. parental CHO-K1, ATP-induced calcium, Fluo-8 fluorescence. inhibition, % at 5.6 µM. 330,000 tested, 0.63% active;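 active = inhibition above that plate's mean sample inhibition plus 3 SD, cut at about 26% in these data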;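 also: 0% = ATP-challenged DMSO wells and 100% = DMSO wells without ATP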
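Assay system: parental CHO cells; Read-out basis: percent inhibition of ATP-evoked calcium rise, normalized to controls; Benchmarks: ATP and no-ATP DMSO wells; Compound dosing: single nominal dose of 5.6 µM per compound; Signal: Fluo-8 calcium dye fluorescence; Also added: ATP as calcium-mobilizing challenge; Repeats: singlicate.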
OX1R antag-1 – antagonists of human orexin 1 receptor (OX1R); OX1R-expressing cells, FRET antagonist read-out; O43613; 330,000 tested, 1.8% active; inhibition, % at 6.6 µM; AID 485270; in the data active = inhibition mostly above about 38%, no sharp cut-off; inactive = mostly below about 40%;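 also: 0% = agonist challenge alone and 100% = reference antagonist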
TAAR1 antagonist – antagonists of human TAAR1. AID 624466. CHO RD-HGA16 TAAR1, Fluo-8 calcium fluorescence, antagonist. 360,000 tested, 1.5% active. Q96RJ0. inhibition, % at 3 µM;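 active = inhibition above a per-plate cutoff, the mean inhibition of test compounds on that plate plus 3 SD, cut at about 49% in these data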;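 also: 0% = DMSO plus EC80 beta-PEA response and 100% = DMSO alone without agonist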
Target sequence (Q96RJ0 whole entry, looked up): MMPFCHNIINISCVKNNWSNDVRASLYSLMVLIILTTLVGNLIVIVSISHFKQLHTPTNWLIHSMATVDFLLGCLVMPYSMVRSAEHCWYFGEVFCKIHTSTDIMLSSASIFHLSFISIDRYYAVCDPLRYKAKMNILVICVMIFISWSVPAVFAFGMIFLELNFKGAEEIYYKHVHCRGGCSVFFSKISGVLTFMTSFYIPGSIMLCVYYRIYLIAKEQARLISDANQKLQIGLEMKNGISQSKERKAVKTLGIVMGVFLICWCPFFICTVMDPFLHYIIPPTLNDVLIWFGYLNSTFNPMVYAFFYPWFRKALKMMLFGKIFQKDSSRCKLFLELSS
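Test system – hTAAR1-expressing CHO RD-HGA16 cells, Gα16-coupled · Also added – β-PEA at EC80 concentration, post-compound challenge · Compound – 3 µM, single point · Incubation – dye loading 75 min at 37 °C, then 30 min room temperature · Measured by – Fluo-8 intracellular calcium dye fluorescence, real-time kinetic reads · Benchmarks – vehicle and agonist controls · Replicates – singlicate, one well per test compound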
OX1R antag-2 – antagonists of human orexin 1 receptor; CHO/OX1R cells, Fluo-8 calcium fluorescence, orexin A; inhibition, % at 5 µM; 330,000 tested, 0.43% active; O43613;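 active = inhibition above its plate's threshold, mean inhibition of all tested compounds on the plate plus 3 SD, cut at about 37% in these data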;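 also: 0% = orexin A challenge wells and 100% = SB-334867-A antagonist wells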
GPR7 antagonist – antagonists of human GPR7 (neuropeptides B/W receptor 1). P48145. AID 1861. 290,000 tested, 1.1% active. GPR7-expressing cells, fluorescence antagonist assay. inhibition, % at 4.4 µM; in the data active = inhibition above about 16%, passing the limit was not always enough;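 also: cells stimulated with the agonist NPW; 0% = agonist with vehicle and 100% = vehicle without agonist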
Target sequence (P48145 whole entry, looked up): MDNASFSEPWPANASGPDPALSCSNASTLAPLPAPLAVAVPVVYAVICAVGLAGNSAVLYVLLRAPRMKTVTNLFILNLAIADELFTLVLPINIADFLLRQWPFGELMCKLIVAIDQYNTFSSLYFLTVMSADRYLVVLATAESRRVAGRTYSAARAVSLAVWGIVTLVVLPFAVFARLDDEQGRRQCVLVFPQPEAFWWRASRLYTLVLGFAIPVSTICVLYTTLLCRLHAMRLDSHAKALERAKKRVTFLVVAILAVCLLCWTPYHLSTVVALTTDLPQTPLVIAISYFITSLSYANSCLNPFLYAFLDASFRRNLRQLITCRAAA
TAAR1 agonist – agonists of human TAAR1. Q96RJ0. CHO RD-HGA16 TAAR1, Fluo-8 calcium fluorescence; vehicle wells 0%, saturating PEA agonist 100%. activation, % at 3 µM. 360,000 tested, 0.99% active. AID 624467;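 active = activation above the mean activation of all test compounds in the run plus 3 SD, cut at about 38% in these data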
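System: CHO-derived RD-HGA16 cells with stable Gα16 and human TAAR1 / Times: 17-24 h plating, Fluo-8 75 min 37 °C, 30 min RT / Technique: calcium-sensitive Fluo-8 signal, excitation 470-495, emission 515-575 nm / Measure: % activation relative to PEA EC100 response / Benchmarks: DMSO and PEA EC100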
nonsel antag count – nonselective antagonism, TAAR1 counter-screen. shares compounds with TAAR1 antagonist. counterscreen cell line, calcium fluorescence, antagonist mode. inhibition, % at 3 µM. 2,400 tested, 77% active; in the data active = inhibition above about 22%;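 also: CHO-Ga16 host cells stimulated with ATP at an EC80 level; 0% = agonist EC80 plus vehicle and 100% = vehicle without agonist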
TAAR1 antag conf – confirmation of human TAAR1 antagonists; shares compounds with TAAR1 antagonist; TAAR1-expressing cells, fluorescence antagonist read-out; inhibition, % at 3 µM; 2,400 tested, 40% active; in the data active = inhibition above about 49%;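 also: CHO-Ga16 host cells challenged with agonist PEA near its EC80; 0% = agonist at EC80 plus vehicle and 100% = vehicle with no agonist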
Ga16 ag counter – nonselective Ga16 agonism, counter-screen; shares compounds with TAAR1 antagonist; Ga16-expressing cells, calcium fluorescence, agonist counterscreen; activation, % at 3 µM; 2,400 tested, 18% active; in the data active = activation above about 12%;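 also: 0% = vehicle wells and 100% = saturating stimulus response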
TAAR1 ag counter – counter-screen for human TAAR1 antagonists: TAAR1 agonists; shares compounds with TAAR1 antagonist; hTAAR1 cell line, fluorescence activation, agonist mode; activation, % at 3 µM; 2,400 tested, 2% active; AID 651955; in the data active = activation above about 37%;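 also: CHO cells stably expressing TAAR1 with calcium dye readout; 0% = DMSO vehicle and 100% = full agonist response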
* marks the source's active call; other numbers are inactive results; · = no result given. This is a sample that favours compounds with a hit; in the whole collection about 4.6% have one here.

SMILES	CHO parental Ca	OX1R antag-1	TAAR1 antagonist	OX1R antag-2	GPR7 antagonist	TAAR1 agonist	nonsel antag count	TAAR1 antag conf	Ga16 ag counter	TAAR1 ag counter
CCOCCCNC(=O)C(c1ccc(Cl)cc1)N(Cc1cccs1)C(=O)c1ccccn1 (stereo not given)	3	7	71*	-34	3	18	21	38	9	10
COc1ccc2cc(C3=CC(=O)CC(C)(C)C3=O)ccc2c1	·	·	61*	·	·	7	26*	43	6	6
COc1ccc(-c2ccc(C(=O)NCC3CCOCC3)c3occc23)c(C)c1	·	·	59*	·	·	6	32*	58*	9	12
CCOC(=O)C1=C(C)NC(C)=C(C(=O)OCC)C1C(=O)OCC(=O)NC1(C#N)CCCCC1	-28	2	63*	-20	·	17	29*	54*	9	9
Cc1ccc(-c2csc(N3CCN(CCCn4c(C(F)(F)F)nc5ccccc54)CC3)n2)cc1	-22	6	33	-45	10	-1	·	·	·	·
O=C(COC(=O)COc1cccc(C(F)(F)F)c1)Nc1ccc(N2CCOCC2)cc1	-14	4	13	-3	·	3	·	·	·	·
Cc1cnc(C(=O)OCc2csc(CC(=O)Nc3ccccc3C)n2)cn1	-13	15	-3	-12	15	0	·	·	·	·
CC1CN(S(=O)(=O)c2cc(C(=O)NCCC3=CCCCC3)ccc2Cl)CC(C)O1 (stereo not given)	-19	10	3	-56	·	1	·	·	·	·
CCOC(=O)c1c(C)sc2c1N(C(C)=O)c1cc(Cl)ccc1S2	-22	33	11	-25	-8	8	·	·	·	·
O=C(CN1CCOCC1)Nc1ccccc1C(=O)Nc1ccccc1	-8	18	8	-12	7	5	·	·	·	·
Cc1nc(Cc2nnc(SC(C)C(=O)Nc3cccc(C#N)c3)o2)cs1 (stereo not given)	5	12	·	-11	·	·	·	·	·	·
O=C(NCc1cccc(Br)c1)c1cc(-c2ccccc2)nn1CC1CC(c2cccnc2)=NO1 (stereo not given)	-17	14	56*	-19	·	16	21*	29	4	1
O=C(O)c1cccc(NC(=O)c2cn(-c3ccccc3)nc2-c2cc3ccccc3o2)c1	18	16	64*	19	-4	12	39*	42	6	4
O=C(Nc1cccc(Cl)c1)N(Cc1nc2ccccc2c(=O)[nH]1)Cc1cccs1	-13	15	51*	-34	-3	10	30*	44	10	12
COc1cc(C(=O)NCCc2c[nH]c3ccccc23)ccc1OCc1c(C)noc1C	5	13	63*	-4	3	16	31*	48	10	8
Cc1ccccc1NC(=O)Cn1nc(-c2ccc(Cl)s2)ccc1=O	-5	8	-27	8	5	2	·	·	·	·
CCOc1ccc(C(CC(=O)O)NC(=O)C(c2ccccc2)c2ccccc2)cc1OC (stereo not given)	-9	8	63*	-4	·	0	-2	-5	4	1
Cc1cc(NC(=O)CSc2nnc(-c3ccc(O)cc3)o2)no1	13	22	-9	-1	-14	-1	·	·	·	·
Cc1ccc(-c2nc(C(=O)NCC3CCCO3)cc3c2[nH]c2ccccc23)cc1 (stereo not given)	-5	50*	76*	-15	-11	4	35*	55*	5	1
Cc1cccc(NC(=O)Cn2nnc(-c3cccs3)n2)c1C	-1	7	66*	0	3	14	20	46	4	7
O=C(CNC(=O)c1ccccc1Br)N/N=C/c1cccs1	2	-2	-19	-14	-6	36	·	·	·	·
O=C(NCc1cc(C(F)(F)F)ccc1Cl)c1cccc2c1C(=O)c1ccc(N3CCOCC3)cc1S2(=O)=O	-8	-2	60*	2	·	18	33*	50*	22*	22
O=C(O)CNC(=S)NCc1ccccc1	10	8	-8	-11	-17	2	·	·	·	·
CCc1ccc2[nH]c(=O)c(CN(Cc3ccccc3OC)Cc3nnnn3Cc3ccco3)cc2c1	-21	48	40	-20	-10	13	·	·	·	·
O=C(NCCc1c[nH]c2ccccc12)/C(=C\c1cccnc1)NC(=O)c1ccccc1Br	-23	23	63*	-27	-4	16	31*	53*	8	7
SMILES	CHO parental Ca	OX1R antag-1	TAAR1 antagonist	OX1R antag-2	GPR7 antagonist	TAAR1 agonist	nonsel antag count	TAAR1 antag conf	Ga16 ag counter	TAAR1 ag counter
COc1ccc(CCN2CC(C#N)=C3c4cc(OC)c(OC)cc4CCN3C2)cc1OC	-19	10	9	-38	-10	4	·	·	·	·
O=C1NC(=Nc2ccccc2)S/C1=C\c1cccn1-c1ccccc1	-2	60*	73*	17	17	4	32*	43	3	2
COc1ccc(NC(=O)CCNC(=O)c2ccc([N+](=O)[O-])cc2)cc1S(=O)(=O)N1CCCCC1	·	·	-34	·	·	0	·	·	·	·
COc1ccc(NC(C)=O)cc1NC(C)C(=O)Nc1ccc(S(=O)(=O)N2CCCCC2)cc1 (stereo not given)	-4	3	101*	-21	·	12	7	-1	8	7
CCC1CCCCN1C(=O)COC(=O)c1ccc(Br)o1 (stereo not given)	9	0	-13	3	·	5	·	·	·	·
COc1cc(NC(=O)C2CC(c3c(F)cccc3Cl)=NO2)cc(OC)c1OC (stereo not given)	4	41	62*	0	-1	17	35*	35	13*	11
Cc1c(C(=O)Nc2cccc([N+](=O)[O-])c2)csc1-c1ccccc1	-4	72*	81*	9	1	14	37*	54*	4	-2
Cc1ccc(CNC(=O)c2cc(-c3ccccc3C)nn2CC2CC(c3cccnc3)=NO2)cc1 (stereo not given)	-11	-1	64*	-16	·	12	26*	34	5	10
COc1ccc(C(=O)Cn2nnc(-c3ccccc3NC(=O)c3ccco3)n2)cc1	-32	14	55*	-28	2	16	20	48	9	11
CC(C)(C)c1ccc(SC2=C[C@@]3(O)CC[C@@H](O)[C@@](Sc4ccc(C(C)(C)C)cc4)(C2=O)[C@H]3O)cc1	·	·	73*	·	·	4	33*	40	2	-2
O=C(Cc1ccccc1F)Nc1nc(-c2ccc(F)c(F)c2)cs1	-4	35	68*	-10	2	11	24*	50*	11	14
